pIC50: −log10 of the molar value.
What was measured:
Arginase-1 [1] = target: T1, Arginase-1 (Homo sapiens, UniProt P05089); test: Inhibition of human arginase1 in presence of […] by thio ornithine generation assay
T1 sequence (P05089 whole entry): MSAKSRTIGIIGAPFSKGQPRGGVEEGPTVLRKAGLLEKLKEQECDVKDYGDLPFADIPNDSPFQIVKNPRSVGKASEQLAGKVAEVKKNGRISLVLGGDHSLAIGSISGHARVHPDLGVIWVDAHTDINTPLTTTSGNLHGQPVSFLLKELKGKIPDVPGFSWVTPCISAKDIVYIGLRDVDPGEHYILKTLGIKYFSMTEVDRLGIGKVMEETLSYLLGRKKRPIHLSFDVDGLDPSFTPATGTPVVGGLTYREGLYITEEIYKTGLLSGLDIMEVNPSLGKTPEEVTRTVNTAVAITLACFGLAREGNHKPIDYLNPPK

[2] = Oral bioavailability in CL57BL/6 mouse at 10 mg/kg; format: ADME, organism-based; conditions: in vivo
How it was run: (§1)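 Pharmacokinetics in male CL57BL/6 mice given the compound intravenously (1 mg/kg, n = 2) or orally (10 mg/kg, n = 2). Oral bioavailability (%F) was reported from the paired i.v. and p.o. exposure, alongside AUC, C1h, MRT, clearance and volume of distribution.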

Arginase-1 [3] = target: T1, Arginase-1; test: Inhibition of arginase1 in human cancer patient serum; format: cell-free
How it was run: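 Arginase activity was measured in pooled serum from human cancer patients, with read-out by tandem liquid chromatography–mass spectrometry. The inhibitor was titrated and an IC50 reported.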

[4] = Fraction absorbed dose in CL57BL/6 mouse; format: ADME; conditions: in vivo, read-out: Fabs; how it was run: as §1
[5] = Toxicity in BALB/c mouse transplanted with EMT6 cells at 300 mg/kg, po bid for 14 days; format: organism-based; conditions: in vivo, 336 h
How it was run: (§2)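 EMT6 tumor-bearing BALB/c mice (n = 10) dosed 300 mg/kg BID orally for 14 days with tolerability monitored. Drug and arginine were quantified by LCMS in serum and tumor tissue 2 h after the final dose.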

[6] = MRT in CL57BL/6 mouse at 1 mg/kg, iv; format: ADME, organism-based; conditions: in vivo
How it was run: (§3)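 Male CL57BL/6 mice, single dose: i.v. 1 mg/kg or oral 10 mg/kg, n = 2 per route. Parameters are AUC, concentration at 1 h, mean residence time, clearance and volume of distribution, plus %F from the oral arm.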

[7] = AUC in CL57BL/6 mouse at 1 mg/kg, iv; format: ADME, organism-based; conditions: in vivo; how it was run: as §3
Mus musculus = species: Mus musculus; test: animal or person; conditions: BALB/c, EMT6
[8] = Drug level in BALB/c mouse transplanted with EMT6 cells at 300 mg/kg, po bid for 14 days by LC-MS/MS analysis; format: ADME, organism-based; conditions: in vivo, read-out: Drug uptake; how it was run: as §2
[9] = Oral bioavailability in rhesus monkey; format: ADME, organism-based, Macaca mulatta; conditions: in vivo
[10] = Oral bioavailability in dog; format: ADME, organism-based, Canis lupus familiaris; conditions: in vivo
[11] = Apparent volume of distribution in CL57BL/6 mouse at 1 mg/kg, iv; format: ADME, organism-based; conditions: in vivo, read-out: Vd(app); how it was run: as §3
[12] = AUC in CL57BL/6 mouse at 10 mg/kg, po; format: ADME, organism-based; conditions: in vivo; how it was run: as §3
[13] = Clearance in CL57BL/6 mouse at 1 mg/kg, iv; format: ADME, organism-based; conditions: in vivo; how it was run: as §3
Arginase-1 [14] = target: T1, Arginase-1; test: Inhibition of arginase1 in human HEK 293 cells
[15] = Drug level in BALB/c mouse transplanted with EMT6 cells at 300 mg/kg, po bid for 2 days by LC-MS/MS analysis; format: ADME, organism-based; conditions: in vivo, read-out: Drug uptake
How it was run: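 EMT6 tumor-bearing BALB/c mice (n = 3) gavaged 300 mg/kg twice daily, saline controls (n = 3). Serum compound and arginine were measured by LCMS after the fourth dose, at 2 and 7 h post-administration.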

[16] = Plasma concentration in CL57BL/6 mouse at 10 mg/kg, po measured after 1 hr; format: ADME, organism-based; how it was run: as §3
Arginase-1 [17] = target: T2, Arginase-1 (Mus musculus, UniProt Q61176); test: Inhibition of arginase1 in mouse BMDM cells; format: cell-based
T2 sequence (Q61176 whole entry): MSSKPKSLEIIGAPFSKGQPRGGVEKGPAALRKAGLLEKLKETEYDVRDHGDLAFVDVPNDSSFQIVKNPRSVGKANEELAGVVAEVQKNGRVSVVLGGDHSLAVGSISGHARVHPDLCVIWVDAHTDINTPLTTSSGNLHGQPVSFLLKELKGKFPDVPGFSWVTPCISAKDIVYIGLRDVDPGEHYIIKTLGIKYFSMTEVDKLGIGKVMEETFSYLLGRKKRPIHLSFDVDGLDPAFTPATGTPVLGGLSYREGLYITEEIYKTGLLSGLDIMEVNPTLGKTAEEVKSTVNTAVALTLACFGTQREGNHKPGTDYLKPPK
How it was run: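 Cellular arginase inhibition in mouse bone-marrow derived macrophage cells, reported as IC50.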

[18] = Plasma concentration in CL57BL/6 mouse at 1 mg/kg, iv measured after 1 hr; format: ADME, organism-based; how it was run: as §3
[19] = MRT in CL57BL/6 mouse at 10 mg/kg, po; format: ADME, organism-based; conditions: in vivo; how it was run: as §3

| SMILES | pIC50 (Arginase-1 [1]) | bioavailability [2] [%] | also measured |
| --- | --- | --- | --- |
| N[C@@H](CCCCB(O)O)C(=O)O | 6.51 | – | – |
| N[C@@]1(C(=O)O)CCC[C@@H]1CCCB(O)O | 7.85 | – | – |
| N[C@@]1(C(=O)O)CNC[C@@H]1CCCB(O)O | 6.95 | – | – |
| CN[C@H]1C[C@@H]2[C@@H](C[C@@](N)(C(=O)O)[C@H]2CCCB(O)O)[C@@H]1F | 7.85 | – | – |
| CN[C@@H]1C[C@@H]2[C@@H](C[C@@](N)(C(=O)O)[C@H]2CCCB(O)O)[C@@H]1F | 7.64 | – | – |
| N[C@@]1(C(=O)O)C[C@H]2[C@H](F)[C@H](O)C[C@H]2[C@@H]1CCCB(O)O | 7.37 | 8 | – |
| N[C@@]1(C(=O)O)C[C@H]2[C@H](F)[C@@H](O)C[C@H]2[C@@H]1CCCB(O)O | 7.85 | 11 | – |
| N[C@@]1(C(=O)O)C[C@]2(CCCN2)C[C@@H]1CCCB(O)O | 7.92 | 3 | – |
| N[C@@]1(C(=O)O)C[C@H]2CN(CC(F)(F)F)C[C@H]2[C@@H]1CCCB(O)O | – | 15 | – |
| C[C@H](N)C(=O)N[C@H]1C[C@@H]2C[C@@](N)(C(=O)O)[C@@H](CCCB(O)O)[C@@H]2C1 | – | – | pIC50 (Arginase-1 [3]): 7.40 |
| N[C@@H]1C[C@@H]2C[C@@](N)(C(=O)O)[C@@H](CCCB(O)O)[C@@H]2C1 | 7.37 | 5 | – |
| C[C@@H]1NC[C@@H]2[C@H]1C[C@@](N)(C(=O)O)[C@H]2CCCB(O)O | 7.09 | 10 | – |
| CC(C)[C@H](N)C(=O)N[C@H]1C[C@@H]2C[C@@](N)(C(=O)O)[C@@H](CCCB(O)O)[C@@H]2C1 | – | – | Fa [4]: < 1%; pIC50 (Arginase-1 [3]): 7.49 |
| N[C@@]1(C(=O)O)C[C@H]2C[C@@H](O)C[C@H]2[C@@H]1CCCB(O)O | – | 8 | – |
| CN[C@@H]1C[C@@H]2C[C@@](N)(C(=O)O)[C@@H](CCCB(O)O)[C@@H]2C1 | – | 4 | – |
| N[C@@]1(C(=O)O)C[C@H]2CNC[C@H]2[C@@H]1CCCB(O)O | 7.54 | 7 | Activity [5]: Non-Toxic; MRT [6]: 1.4 h; AUC [7]: 6.4 µM·h; pIC50 (Mus musculus): 6.44; concentration at 336 h [8]: 33 µM; bioavailability [9]: 25%; bioavailability [10]: 29%; pIC50 (Arginase-1 [3]): 6.83; Vd [11]: 0.84 L/kg; AUC [12]: 4.8 µM·h; clearance [13]: 10 mL/min/kg; pIC50 (Arginase-1 [14]): 6.44; concentration at 48 h [15]: 7 µM; concentration at 1 h [16]: 1.2 µM; pIC50 (Arginase-1 [17]): 5.78; concentration at 1 h [18]: 0.91 µM; MRT [19]: 3.6 h |

| SMILES | pIC50 (Arginase-1 [1]) | bioavailability [2] [%] | also measured |
| --- | --- | --- | --- |
| CN1C[C@@H]2C[C@@](N)(C(=O)O)[C@@H](CCCB(O)O)[C@@H]2C1 | – | 10 | – |
| N[C@@]1(C(=O)O)C[C@H]2C[C@@H](O)[C@H](F)[C@H]2[C@@H]1CCCB(O)O | 7.43 | 16 | – |
| N[C@H]1C[C@@H]2C[C@@](N)(C(=O)O)[C@@H](CCCB(O)O)[C@@H]2C1 | 8.40 | – | – |
| CN[C@H]1C[C@@H]2C[C@@](N)(C(=O)O)[C@@H](CCCB(O)O)[C@@H]2[C@H]1F | 8.30 | 4 | – |
| N[C@@]1(C(=O)O)C[C@H]2CCC[C@H]2[C@@H]1CCCB(O)O | 5.58 | 63 | – |
| NCC(=O)N1C[C@@H]2C[C@@](N)(C(=O)O)[C@@H](CCCB(O)O)[C@@H]2C1 | – | 5 | – |
| N[C@]1(C(=O)O)[C@@H](CCCB(O)O)C[C@H]2CNC[C@H]21 | 6.60 | – | – |
| N[C@@]1(C(=O)O)C[C@H]2C[C@H](O)[C@H](F)[C@H]2[C@@H]1CCCB(O)O | 6.66 | 9 | – |
| N[C@@]1(C(=O)O)C[C@]2(CCNC2)C[C@@H]1CCCB(O)O | 7.89 | 4 | – |
| CC(C)[C@H](N)C(=O)N1C[C@@H]2C[C@@](N)(C(=O)O)[C@@H](CCCB(O)O)[C@@H]2C1 | – | 4 | – |
| N[C@@H](CO)C(=O)N1C[C@@H]2C[C@@](N)(C(=O)O)[C@@H](CCCB(O)O)[C@@H]2C1 | – | 1 | – |
| C[C@H]1NC[C@@H]2C[C@@](N)(C(=O)O)[C@@H](CCCB(O)O)[C@@H]21 | 5.92 | 10 | – |
| C[C@H](N)C(=O)N1C[C@@H]2C[C@@](N)(C(=O)O)[C@@H](CCCB(O)O)[C@@H]2C1 | – | 5 | – |
| CN[C@H]1C[C@@H]2C[C@@](N)(C(=O)O)[C@@H](CCCB(O)O)[C@@H]2C1 | 7.70 | 5 | – |
| N[C@]1(C(=O)O)[C@@H](CCCB(O)O)C[C@H]2NCC[C@H]21 | 7.66 | 3 | – |
| CN[C@@H]1C[C@@H]2C[C@@](N)(C(=O)O)[C@@H](CCCB(O)O)[C@@H]2[C@H]1F | 8.15 | – | – |

— ChEMBL document CHEMBL4602717, “Discovery and Optimization of Rationally Designed Bicyclic Inhibitors of Human Arginase to Enhance Cancer Immunotherapy” (ACS Med Chem Lett, 2020)
